Reference: ChEMBL document CHEMBL4177755, “Combating Drug-Resistant Fungi with Novel Imperfectly Amphipathic Palindromic Peptides” (J Med Chem, 2018)
Calls of active or inactive are those of the source. The rule behind the calls is not given here.

Tests used:
RAW264.7 [1] = assay: Cytotoxicity against mouse RAW264.7 cells assessed as decrease in cell viability at 64 uM after 24 hrs by MTT assay relative to control; type: cell-based; conditions: raw264.7, 24 h
Method in brief: (§1)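 MTT viability assay. RAW264.7 or HEK293T cells at (1.0−2.0) × 10^5 per well were exposed to a peptide concentration series for 24 h at 37 °C in 5% CO2. MTT was then added at 0.5 mg/mL final for 4 h; formazan was dissolved in DMSO and read at 570 nm. Results average three independent trials.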

[2] = Cytotoxicity against HEK293T cells assessed as cell viability at 2 to 32 uM after 24 hrs by MTT assay relative to control; type: cell-based, HEK-293T; conditions: human, read-out: Activity; method in brief: as §1
HEK-293T = assay: Cytotoxicity against HEK293T cells assessed as decrease in cell viability at 64 uM after 24 hrs by MTT assay relative to control; type: cell-based; conditions: human; method in brief: as §1
[3] = Cytotoxicity against mouse RAW264.7 cells assessed as cell viability at 2 to 32 uM after 24 hrs by MTT assay relative to control; type: cell-based; conditions: read-out: Activity; method in brief: as §1
Escherichia coli [4] = assay: Change in membrane morphology in Escherichia coli ATCC 25922 assessed as loss of intracellular contents at MBC after 1 hr by transmission electron microscopy; type: functional, organism-based
Method in brief: (§2)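 E. coli ATCC 25922 or C. albicans cgmcc 2.2086 were treated with peptide at 1× MBC/MFC for 1 h alongside peptide-free controls, then imaged by AFM, SEM or TEM for membrane and ultrastructural changes.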

Candida albicans [5] = assay: Antifungal activity against Candida albicans cgmcc 2.2086 in presence of 25% human heat-inactivated serum by broth dilution method; type: functional
Candida albicans [6] = assay: Fungicidal activity against Candida albicans cgmcc 2.2086 at MFC after 5 hrs by time-kill assay; type: functional
Method in brief: (§3)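 Time-kill: E. coli ATCC 25922 or C. albicans cgmcc 2.2086 was exposed to peptide at 1× MBC/MFC. At intervals, aliquots were diluted and spread on MHA (bacteria, counted after 24 h at 37 °C) or YPDA (yeast, counted after 48 h at 28 °C). Values are means of three independent assays.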

Lipid bilayer [7] = assay: Binding affinity to phosphatidylcholine/phosphatidylethanolamine/phosphatidylinositol/ergosterol large unilamellar vesicle assessed as induction of calcein leakage at 32 uM after 15 mins by spectrofluorophotometric method relative to control
Method in brief: (§4)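 Compositions were PG/CL/PE 2:1:7 w/w/w (E. coli membrane mimic; lines 4,5) and PC/PE/PI/ergosterol 5:4:1:2 w/w/w/w (fungal membrane mimic; lines 2,3). Lipids underwent 20 freeze–thaw cycles and were extruded through 100 nm filters; free calcein was removed by gel filtration.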

Candida albicans [8] = assay: Antifungal activity against Candida albicans cgmcc 2.2086 in presence of 12.5% human heat-inactivated serum by broth dilution method; type: functional
RAW264.7 [9] = assay: Immunostimulatory activity in mouse RAW264.7 cells assessed as induction of TNFalpha secretion by ELISA; type: cell-based
Method in brief: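 RAW 264.7 macrophages were exposed to peptide at various concentrations. TNF-α in culture supernatants was measured by ELISA and NO by Griess reagent. Values are means ± SEM of three independent experiments.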

Escherichia coli [10] = assay: Antibacterial activity against Escherichia coli ATCC 25922 after 18 hrs in presence of 25% human heat-inactivated serum by broth dilution method; type: functional; conditions: ATCC 25922, 18 h
Lipid bilayer [11] = assay: Binding affinity to phosphatidylglycerol/cardiolipin/phosphatidylethanolamine large unilamellar vesicle assessed as induction of calcein leakage after 15 mins by spectrofluorophotometric method; method in brief: as §4
Escherichia coli [12] = assay: Bactericidal activity against Escherichia coli ATCC 25922 at MBC after 5 hrs by time-kill assay; type: functional; method in brief: as §3
Candida albicans [13] = assay: Antifungal activity against Candida albicans cgmcc 2.2086 in presence of 50% human heat-inactivated serum by broth dilution method; type: functional
Escherichia coli [14] = assay: Induction of cell wall permeabilization in Escherichia coli ATCC 25922 assessed as increase in NPN uptake by fluorescence spectrophotometric method; type: functional, organism-based
Method in brief: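 Log-phase cells at OD600 0.2 in 5 mM HEPES (pH 7.4, 5 mM glucose) were preloaded with 10 μM NPN for 30 min, then peptide was added. Fluorescence (ex 350/em 420 nm) was followed until it plateaued and converted to % NPN uptake against initial and maximal fluorescence. Triplicate.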

Candida albicans [15] = assay: Induction of membrane damage in Candida albicans cgmcc 2.2086 assessed as empty regions formation of cytoplasm at MFC after 1 hr by transmission electron microscopy; type: functional, organism-based; method in brief: as §2
Escherichia coli [16] = assay: Induction of cell wall permeabilization in Escherichia coli ATCC 25922 assessed as increase in NPN uptake at 2 uM by fluorescence spectrophotometric method relative to control; type: functional
Method in brief: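 Log-phase E. coli ATCC 25922 or C. albicans cgmcc 2.2086 at OD600 0.2 in 5 mM HEPES pH 7.4 with 5 mM glucose was preloaded 30 min with 10 μM NPN, then peptide was added. Fluorescence (ex 350, em 420 nm) was followed until it plateaued and converted to % uptake against a 100% reference. Run in triplicate.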

RAW264.7 [17] = assay: Induction of endotoxin-neutralization in mouse RAW264.7 cells assessed as inhibition of LPS-induced nitric oxide production at 16 uM after 18 hrs by Griess assay relative to control; type: functional; conditions: RAW264.7, 18 h
Method in brief: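 RAW 264.7 cells were stimulated with 50 ng/mL LPS with or without peptide at various concentrations. TNF-α in supernatants was measured by ELISA and NO by Griess reagent. Mean ± SEM of three independent experiments, compared against LPS alone.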

Candida albicans [18] = assay: Induction of membrane damage in Candida albicans cgmcc 2.2086 assessed as membrane creping at MFC after 1 hr by scanning electron microscopy; type: functional, organism-based
Method in brief: (§5)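 E. coli ATCC 25922 was treated at 1× MBC and C. albicans cgmcc 2.2086 at 1× MFC, each for 1 h. Untreated control cells were processed in parallel without peptide. Surface morphology was imaged by AFM and SEM, and ultrastructure by TEM.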

Lipid bilayer [19] = assay: Binding affinity to phosphatidylcholine/cholesterol large unilamellar vesicle assessed as induction of calcein leakage at 2 to 32 uM after 15 mins by spectrofluorophotometric method; conditions: 0.25 h
Method in brief: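 Large unilamellar vesicles were made from PG/CL/PE (2:1:7), PC/PE/PI/ergosterol (5:4:1:2) or PC/cholesterol (10:1), loaded with 70 mM calcein in Tris/NaCl/EDTA buffer at pH 7.4, frozen and thawed 20 times, and extruded through 100 nm filters. Free dye was removed by gel filtration, and peptide-induced calcein release was measured.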

Escherichia coli [20] = assay: Induction of membrane damage in Escherichia coli ATCC 25922 assessed as appearance of roughened and broken membrane at MBC after 1 hr by scanning electron microscopy; type: functional, organism-based; method in brief: as §5
Candida albicans [21] = assay: Fungicidal activity against fluconazole-resistant Candida albicans 56452 at 0.5 times MFC after 30 passages; type: functional, organism-based
Method in brief: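 Resistance induction. C. albicans cultures were serially passaged by 100-fold dilution every 24 h in 2 mL RPMI 1640 containing sub-MFC peptide, and the MFC was retested at each passage. A control was passaged in RPMI 1640 alone.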

Escherichia coli [22] = assay: Disruption of cytoplasmic membrane electrical potential in Escherichia coli ATCC 25922 at MBC after 800 secs by DiSC3-5 dye-based fluorescence spectrophotometric method; type: functional, organism-based

Row | Compound | Activity (RAW264.7 [1]) | viability at 24 h, up to 32 µM [2] [%] | Activity (HEK-293T) | viability at 24 h, up to 32 µM [3] [%] | MIC (Candida albicans [5]) [µM] | MIC (Candida albicans [8]) [µM] | MIC (Candida albicans [13]) [µM] | Activity (Lipid bilayer [19]) | other results
1 | H-WWRRWRRWW-NH2 | Toxic | 70 to 80 | Toxic | 70 to 80 |  |  |  |  | 
2 | H-RRIRIIIRIRR-NH2 |  |  |  |  | 4 | 2 | 8 | Not Active | Activity (Escherichia coli [4]): Active; Activity (Candida albicans [6]): >99.99%; Activity (Lipid bilayer [7]): 62%; Activity (RAW264.7 [9]): Non-Toxic; MIC (Escherichia coli [10]): 4 µM; Activity (Lipid bilayer [11]): Dose-dependent effect; Activity (Escherichia coli [12]): >99.99%; Activity (Escherichia coli [14]): Dose-dependent effect; Activity (Candida albicans [15]): Active; Activity (Escherichia coli [16]): >70%; inhibition at 16 µM (RAW264.7 [17]): 100%; Activity (Candida albicans [18]): Active; Activity (Escherichia coli [20]): Active; Activity (Candida albicans [21]): Active
3 | H-RWWRRWRRWWR-NH2 | Toxic | 70 to 80 | Toxic | 70 to 80 |  |  |  |  | 
4 | CC[C@H](C)[C@H](NC(=O)CN)C(=O)NCC(=O)N[C@@H](C)C(=O)N[C@H](C(=O)N[C@@H](CC(C)C)C(=O)N[C@@H](CCCCN)C(=O)N[C@H](C(=O)N[C@@H](CC(C)C)C(=O)N[C@H](C(=O)N[C@H](C(=O)NCC(=O)N[C@@H](CC(C)C)C(=O)N1CCC[C@H]1C(=O)N[C@@H](C)C(=O)N[C@@H](CC(C)C)C(=O)N[C@H](C(=O)N[C@@H](CO)C(=O)N[C@@H](Cc1c[nH]c2ccccc12)C(=O)N[C@H](C(=O)N[C@@H](CCCCN)C(=O)N[C@@H](CCCNC(=N)N)C(=O)N[C@@H](CCCCN)C(=O)N[C@@H](CCCNC(=N)N)C(=O)N[C@@H](CCC(N)=O)C(=O)N[C@@H](CCC(N)=O)C(N)=O)[C@@H](C)CC)[C@@H](C)CC)[C@@H](C)O)[C@@H](C)O)C(C)C)C(C)C [MELITTIN] |  |  |  |  | 32 | 32 | 64 | Active | Activity (Escherichia coli [22]): Active
